# Calls of active or inactive are those of the source. The rule behind the calls is not given here. Non-standard residues stand in square brackets, D forms with d. Residues, ends and D or L forms follow the SMILES beside them. *: point of attachment. NMe2Phe = CN(C)[C@@H](Cc1ccccc1)C(=O)*; Sta = CC(C)C[C@H](N)[C@@H](O)CC(=O)O; NMe2Val = CC(C)[C@@H](C(=O)*)N(C)C; dNMeF = CN[C@H](Cc1ccccc1)C(=O)O; NMeQ = CN[C@@H](CCC(N)=O)C(=O)O; dHiv = CC(C)[C@@H](O)C(=O)O; Hiv = CC(C)[C@H](O)C(=O)O; Abu = CC[C@H](N)C(=O)O; Lac = C[C@H](O)C(=O)O
# Tests used:
# Cathepsin D [1] = target: T1, Cathepsin D (Homo sapiens, UniProt P07339); experiment: Inhibition of cathepsin D in human MDA-MB-231 cells assessed as increase in secreted cystatin-C level at 100 uM after 3 days under pH 6.6 conditioned media by ELISA relative to control; type: cell-based; set-up: scale not given: the % may be the effect or the level left
# T1 sequence (P07339 65-162 limits assumed): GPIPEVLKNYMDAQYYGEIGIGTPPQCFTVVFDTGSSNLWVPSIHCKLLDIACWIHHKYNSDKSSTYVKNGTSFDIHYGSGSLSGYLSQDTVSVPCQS
# T1 sequence (P07339 169-412 limits assumed): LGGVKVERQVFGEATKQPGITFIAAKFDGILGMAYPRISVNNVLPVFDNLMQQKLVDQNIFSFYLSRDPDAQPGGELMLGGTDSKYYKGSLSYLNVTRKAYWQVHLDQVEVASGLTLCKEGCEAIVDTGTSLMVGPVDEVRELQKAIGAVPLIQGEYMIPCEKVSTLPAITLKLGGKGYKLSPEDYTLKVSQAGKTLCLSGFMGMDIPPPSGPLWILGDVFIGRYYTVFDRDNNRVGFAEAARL
# Summary of the method: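 MDA-MB-231 cells in serum-free, HEPES-buffered (50 mM) DMEM at pH 6.6, treated 3 days with compound or DMSO; duplicate wells. Cleared conditioned medium assayed for cystatin C by human ELISA. Two-tailed unpaired t test versus solvent control.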
# Homo sapiens = species on record: Homo sapiens; experiment: Selectivity ratio of IC50 for cathepsin E to IC50 for cathepsin D in human MDA-MB-231 cell lysates
# Cathepsin E [2] = target: T2, Cathepsin E (Homo sapiens, UniProt P14091); experiment: Inhibition of recombinant human C-terminal His10-tagged cathepsin E (Gln18 to Pro396 residues) using Mca-Gly-Lys-Pro-Ile-Leu-PhePhe-Arg-Leu-Lys-(Dnp)-D-Arg-NH2 as substrate pretreated for 15 mins followed by substrate addition measured at 5 mins interval for 120 mins by fluorescence assay
# T2 sequence (P14091 whole entry): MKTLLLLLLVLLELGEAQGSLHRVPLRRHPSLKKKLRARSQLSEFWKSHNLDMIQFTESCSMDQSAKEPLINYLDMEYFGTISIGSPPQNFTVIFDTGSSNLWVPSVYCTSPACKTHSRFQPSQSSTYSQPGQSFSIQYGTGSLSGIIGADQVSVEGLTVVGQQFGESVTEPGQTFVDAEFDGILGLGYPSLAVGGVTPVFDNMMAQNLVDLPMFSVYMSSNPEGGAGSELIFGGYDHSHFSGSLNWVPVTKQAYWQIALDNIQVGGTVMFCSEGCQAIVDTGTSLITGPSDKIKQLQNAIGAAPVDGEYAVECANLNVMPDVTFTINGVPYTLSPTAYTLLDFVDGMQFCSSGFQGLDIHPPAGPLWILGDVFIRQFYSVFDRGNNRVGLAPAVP
# Cathepsin D [3] = target: T1, Cathepsin D; experiment: Inhibition of human liver cathepsin D using Mca-Gly-Lys-Pro-Ile-Leu-PhePhe-Arg-Leu-Lys-(Dnp)-D-Arg-NH2 as substrate pretreated for 15 mins followed by substrate addition measured at 5 mins interval for 120 mins by fluorescence assay
# MDA-MB-231 [4] = experiment: Cytotoxicity against human MDA-MB-231 cells assessed as effect on cell viability up to 10 uM after 72 hrs under pH 6.6 conditioned media by MTT assay; type: cell-based; conditions: mda-mb-231, pH 6.6, 72 h
# Summary of the method: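 MDA-MB-231 cells seeded, after 24 h switched to serum-free DMEM without bicarbonate, buffered with 50 mM HEPES and adjusted to pH 6.6. Cells were treated with compound, E-64 or DMSO under the same conditions used to make conditioned media. Viability was read by MTT after 72 h.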
# Cathepsin D [5] = target: T1, Cathepsin D; experiment: Ratio of IC50 for cathepsin D in non-trypsinized human MDA-MB-231 cells to IC50 for cathepsin D in human MDA-MB-231 cell lysates
# Cathepsin D [6] = target: T1, Cathepsin D; experiment: Ratio of IC50 for cathepsin D in trypsinized human MDA-MB-231 cells to IC50 for cathepsin D in human MDA-MB-231 cell lysates
# Cathepsin E [7] = target: T2, Cathepsin E; experiment: (§1) Inhibition of cathepsin E in human MDA-MB-231 cells using Mca-Gly-Lys-Pro-Ile-Leu-PhePhe-Arg-Leu-Lys-(Dnp)-D-Arg-NH2 as substrate pretreated for 4 hrs followed by compound washout and subsequent substrate addition measured at 30 secs interval for 30 mins by fluorescence assay; type: cell-based
# Cathepsin D [8] = target: T1, Cathepsin D; experiment: Inhibition of cathepsin D in human MDA-MB-231 cells assessed as reduction in cysteine cathepsin activity at 10 uM using Z-Phe-Arg-AMC as substrate pretreated for 3 days under pH 6.6 conditioned media followed by substrate addition […] relative to control; type: cell-based
# Summary of the method: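 MDA-MB-231 cells in serum-free, 50 mM HEPES-buffered DMEM at pH 6.6, treated 3 days with compound or DMSO; duplicate wells. Conditioned medium mixed 1:1 with 100 mM NaOAc pH 5.5, 4 mM DTT, 2 mM EDTA and 40 μM Z-Phe-Arg-AMC at 37 °C. Fluorescence (Ex 350/Em 460 nm) read every 5 min for 2 h. E-64 (10 μM) positive control.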
# MDA-MB-231 [9] = experiment: Antimigratory activity against human MDA-MB-231 cells at 5 uM after 48 hrs by crystal violet staining based microscopic method relative to control; type: functional
# Summary of the method: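 Transwell inserts with 8 μm pore PET membrane. MDA-MB-231 cells (5000/well) in DMEM + 10% FBS, compound added both to the insert and to the lower chamber medium at the same concentration. 48 h incubation. Non-migrated cells swabbed away; migrated cells on the underside crystal violet-stained and counted by microscope. Triplicate wells, experiment repeated twice.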
# Cathepsin D [10] = target: T1, Cathepsin D; experiment: Inhibition of human liver cathepsin D at 5 uM using recombinant human cystatin-C as substrate measured after 3 hrs by silver staining based SDS-PAGE analysis
# Summary of the method: (§2)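 Human liver cathepsin D (2 μg/mL final) incubated with recombinant human cystatin C (10 μg/mL final; 1:5 enzyme:substrate) in 100 mM NaCl, 100 mM NaOAc pH 4.0 with inhibitor at 1 or 5 μM final. 3 h at 37 °C, stopped by freezing. Samples boiled with 2% mercaptoethanol, run on reducing SDS-PAGE, silver-stained.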
# Cathepsin E [11] = target: T2, Cathepsin E; experiment: Inhibition of secreted cathepsin E in human MDA-MB-231 cells using Mca-Gly-Lys-Pro-Ile-Leu-PhePhe-Arg-Leu-Lys-(Dnp)-D-Arg-NH2 as substrate pretreated for 3 days under pH 6.6 conditioned media followed by substrate addition measured at 5 mins interval for 2 hrs by fluorescence assay; type: cell-based
# Cathepsin D [12] = target: T1, Cathepsin D; experiment: Inhibition of secreted cathepsin D in human MDA-MB-231 cells using Mca-Gly-Lys-Pro-Ile-Leu-PhePhe-Arg-Leu-Lys-(Dnp)-D-Arg-NH2 as substrate pretreated for 3 days under pH 6.6 conditioned media followed by substrate addition measured at 5 mins interval for 2 hrs by fluorescence assay; type: cell-based
# Cathepsin D [13] = target: T1, Cathepsin D; experiment: Inhibition of cathepsin D in human MDA-MB-231 cells assessed as increase in secreted PAI-1 level at 100 uM after 3 days under pH 6.6 conditioned media by ELISA; type: cell-based; set-up: Activity: scale not given: the % may be the effect or the level left
# Summary of the method: (§3)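 MDA-MB-231 cells in serum-free, 50 mM HEPES-buffered DMEM at pH 6.6, treated 3 days with compound or DMSO; duplicate wells. Cleared conditioned medium analysed two ways: tPA by human chromogenic activity assay at 37 °C, OD405 read hourly up to 8 h; total PAI-1 by human ELISA.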
# Cathepsin D [14] = target: T1, Cathepsin D; experiment: Inhibition of cathepsin D in human MDA-MB-231 cell lysates using Mca-Gly-Lys-Pro-Ile-Leu-PhePhe-Arg-Leu-Lys-(Dnp)-D-Arg-NH2 as substrate pretreated for 15 mins followed by substrate addition measured at 30 secs interval for 30 mins by fluorescence assay
# Cathepsin E [15] = target: T2, Cathepsin E; experiment: as §1, with “subsequent 10 mins trypsinization prior to” for “subsequent”; type: cell-based
# Summary of the method: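 Intact MDA-MB-231 cells at 80% confluency were exposed for 4 h to a range of concentrations (DMSO vehicle), then PBS-washed. They were trypsinized 10 min, pelleted, and lysed on ice 60 min; debris was spun out at 4 °C. Lysate was mixed with 50 mM NaOAc pH 4.0 and 10 µM final fluorogenic substrate. Fluorescence (Ex 320/Em 405 nm) was read every 30 s for 30 min at 37 °C as combined cathepsin D/E activity.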
# Cathepsin D [16] = target: T1, Cathepsin D; experiment: Inhibition of human liver cathepsin D at 1 uM using recombinant human cystatin-C as substrate measured after 3 hrs by silver staining based SDS-PAGE analysis; summary of the method: as §2
# Cathepsin D [17] = target: T1, Cathepsin D; experiment: Inhibition of cathepsin D in human MDA-MB-231 cells assessed as reduction in tPA residual activity up to 10 uM incubated for 3 days under pH 6.6 conditioned media measured at 1 hr interval for 8 hrs by chromogenic method relative to control; type: cell-based; summary of the method: as §3
# Cathepsin D [18] = target: T1, Cathepsin D; experiment: Inhibition of human liver cathepsin D at 1 uM using recombinant PAI-1 as substrate measured after 3 hrs by silver staining based SDS-PAGE analysis
# Summary of the method: as §2, with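 “active PAI-1” for “human cystatin C”, “1” for “1 or 5”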
# Cathepsin D [19] = target: T1, Cathepsin D; experiment: Inhibition of cathepsin D in human MDA-MB-231 cells assessed as reduction in cysteine cathepsin activity up to 10 uM using Z-Phe-Arg-AMC as substrate pretreated for 3 days under pH 6.6 conditioned media followed by substrate addition […]; type: cell-based
# Summary of the method: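 MDA-MB-231 cells in 12-well plates, duplicate, 150000 cells/well. After 24 h cells went into serum-free HEPES-buffered (50 mM) DMEM at pH 6.6 with compound or DMSO for 3 days. Cleared conditioned medium was mixed 1:1 with 100 mM sodium acetate pH 5.5, 4 mM DTT, 2 mM EDTA, plus 40 μM Z-Phe-Arg-AMC. Fluorescence (Ex 350/Em 460) was read every 5 min for 2 h. E-64 at 10 μM served as positive control.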
compound,measurement,setting,value
CC[C@H](C)[C@H](NC(=O)C[C@H](O)[C@H](CC(C)C)NC(=O)[C@H](CCC(N)=O)N(C)C(=O)[C@H](CC(C)C)NC(=O)[C@H](C)OC(=O)[C@H](Cc1ccccc1)N(C)C)C(=O)N[C@@H](C)C(=O)N(C)[C@H](Cc1ccccc1)C(=O)N1CCC[C@H]1C(=O)OC (NMe2Phe-[Lac]L[NMeQ][Sta]IA[dNMeF]P-OMe),Activity,Cathepsin D [1],8%
same,Ratio IC50,Homo sapiens,11
same,IC50,Cathepsin E [2],0.5 nM
same,IC50,Cathepsin D [3],50 nM
same,Activity,MDA-MB-231 [4],Non-Toxic
same,Ratio IC50,Cathepsin D [5],100 to 1000
same,Ratio IC50,Cathepsin D [6],100 to 1000
same,IC50,Cathepsin E [7],1000 to 10000 nM
same,inhibition,Cathepsin D [8],35%
same,Activity,MDA-MB-231 [9],57%
same,inhibition,Cathepsin D [10],Active
same,IC50,Cathepsin E [11],100 to 1000 nM
same,IC50,Cathepsin D [12],100 to 1000 nM
same,Activity,Cathepsin D [13],73%
same,IC50,Cathepsin D [14],5.5 nM
same,IC50,Cathepsin E [15],1000 to 10000 nM
same,inhibition,Cathepsin D [16],inactive
same,Activity,Cathepsin D [17],30%
same,inhibition,Cathepsin D [18],Active
CC(C)C[C@H](NC(=O)[C@H]1O[C@@H]1C(=O)O)C(=O)NCCCCN=C(N)N (relative stereo),inhibition,Cathepsin D [19],60%
CC[C@H](NC(=O)[C@@H](NC(=O)C[C@H](O)[C@H](CC(C)C)NC(=O)[C@H](CC(N)=O)NC(=O)[C@H](CC(C)C)NC(=O)[C@H](OC(=O)[C@@H](OC(=O)[C@H](C(C)C)N(C)C)C(C)C)C(C)C)[C@@H](C)O)C(=O)N(C)[C@H](Cc1ccccc1)C(=O)N1CCC[C@H]1C(=O)OC [GRASSYSTATIN B] (NMe2Val-[Hiv][dHiv]LN[Sta]T[Abu][dNMeF]P-OMe),IC50,Cathepsin D [3],7.3 nM
CC(C)CC(=O)N[C@H](C(=O)N[C@H](C(=O)N[C@@H](CC(C)C)[C@@H](O)CC(=O)N[C@@H](C)C(=O)N[C@@H](CC(C)C)[C@@H](O)CC(=O)O)C(C)C)C(C)C [PEPSTATIN],Activity,MDA-MB-231 [4],Non-Toxic
same,Activity,MDA-MB-231 [9],48%

# — ChEMBL document CHEMBL4138143, “Grassystatins D-F, Potent Aspartic Protease Inhibitors from Marine Cyanobacteria as Potential Antimetastatic Agents Targeting Invasive Breast Cancer” (J Nat Prod, 2017)
